Reference: publication PMC4969713 (Journal of Alzheimer's Disease, 2016)
Structures can show the parent of a compound that is named as a salt.

Tests used:
[1] = target: T1, 5-HT2C receptor (Homo sapiens, UniProt P28335); test: Radioligand binding competition, 5-HT2C; conditions: Ki
T1 sequence (P28335 33-458): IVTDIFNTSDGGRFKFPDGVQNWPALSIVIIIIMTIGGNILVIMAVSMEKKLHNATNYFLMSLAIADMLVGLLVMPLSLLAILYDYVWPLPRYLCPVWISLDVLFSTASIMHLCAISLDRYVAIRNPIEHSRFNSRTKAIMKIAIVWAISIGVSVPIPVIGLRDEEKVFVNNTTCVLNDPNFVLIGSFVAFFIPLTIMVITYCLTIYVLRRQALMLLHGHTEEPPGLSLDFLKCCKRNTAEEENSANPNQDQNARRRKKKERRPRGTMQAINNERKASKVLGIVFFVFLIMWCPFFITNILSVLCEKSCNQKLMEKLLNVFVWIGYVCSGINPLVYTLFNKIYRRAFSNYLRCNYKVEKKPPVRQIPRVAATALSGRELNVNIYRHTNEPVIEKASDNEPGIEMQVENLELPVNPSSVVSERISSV

[2] = target: imidazoline I2 receptor; test: Radioligand binding competition, imidazoline I2
[3] = target: Adrenergic α1D (Homo sapiens, UniProt P25100); test: Radioligand competition, adrenergic α1D; type: binding
[4] = tested on: Dopaminergic receptors; test: Radioligand competition, dopaminergic receptors; type: binding; conditions: compared to the 5-HT7 receptor
[5] = target: 5-HT2B receptor (Rattus norvegicus, UniProt P30994); test: Rat stomach fundus contraction assay
[6] = target: H1 receptor (Homo sapiens, UniProt P35367); test: Histamine-induced Ca2+ mobilization in SK-N-SH cells; type: cell-based
Procedure, shortened: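 SK-N-SH cells challenged with 10μM histamine; transient rise in intracellular free Ca2+ recorded as the response, with test compound examined for blockade of this histamine-evoked signal.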

[7] = Solubility in water; type: physicochemical; conditions: pH 7.4
[8] = Metabolism in human microsomes; type: in vitro ADME; conditions: for Remaining quantity: HLM
[9] = target: CYP1A2 (Homo sapiens, UniProt P05177); test: Metabolism by recombinant CYP1A2; type: in vitro ADME
[10] = target: CYP2C19 (Homo sapiens, UniProt P33261); test: Metabolism by recombinant CYP2C19; type: in vitro ADME
[11] = Pharmacokinetics in mice, IP; type: in vivo; conditions: mouse, blood
[12] = tested on: male BALB/c mice; test: Passive avoidance, scopolamine-induced amnesia, mice; type: in vivo
[13] = tested on: BALB/c mice; test: Passive avoidance, MK-801-induced amnesia, mice; type: in vivo
[14] = tested on: BALB/c mice; test: Morris water maze, scopolamine-induced amnesia; type: in vivo; conditions: IP; AVN-101 0.2 mg/kg; Tacrine 3 mg/kg; donepezil 1 mg/kg; scopolamine 1.5 mg/kg
Procedure, shortened: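 Scopolamine-induced amnesia model in male BALB/c mice. Read-out was time spent in the quadrant where the escape platform had been during the two preceding training days, reported as mean ± SE.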

[15] = tested on: male BALB/c mice; test: Novel object recognition, scopolamine-induced; type: in vivo; conditions: 1.0 mg/kg scopolamine; memantine 10 mg/kg; SB-742457 0.2 or 1.0 mg/kg
Procedure, shortened: (§1)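 All drugs were dissolved in saline and given IP; control animals received saline vehicle. Each group had at least 8 male BALB/c mice. Read-out was novel object recognition index, reported as mean ± SE.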

[16] = tested on: male BALB/c mice; test: Novel object recognition, MK-801-induced; type: in vivo; conditions: 0.2 mg/kg MK-801; memantine 10 mg/kg; SB-742457 0.2 or 1.0 mg/kg
Procedure, shortened: as §1

[17] = Maximum tolerated dose, 5-day oral; type: in vivo, mice; conditions: male, CD1, mouse, in vivo, po
Procedure, shortened: (§2)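 Male CD1 mice received test compound in sterile water orally at 10, 30 or 60 mg/kg once daily for 5 days (n = 8 per group). Body weight and deaths were recorded daily, followed by a 2-week observation phase. MTD was taken as the highest dose causing neither mortality nor body-weight loss.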

[18] = tested on: male CD1 mice; test: Maximum tolerated dose, 5-day oral; type: in vivo
Procedure, shortened: as §2

[19] = tested on: male adult SHK mice; test: 14 days toxicity, mice; type: in vivo; conditions: 5 mg/kg PO daily
Procedure, shortened: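 Mice randomly assigned to a vehicle group or a 5 mg/kg group.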

[20] = tested on: laboratory rabbits; test: 30 days toxicity, rabbits; type: in vivo; conditions: 4 mg/kg PO daily
[21] = Dialysis of diluted rat plasma against rat brain homogenate; type: in vitro ADME; conditions: 1μM AVN-101 in 20% plasma vs brain homogenate
Procedure, shortened: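 A 48-well semi-permeable-membrane dialysis plate was used. Donor chamber held 20% rat plasma diluted in PBS with 1 μM test compound; acceptor chamber held rat brain homogenate. Both chambers were sampled at several time points, and samples were matrix-equilibrated by cross-adding the opposite matrix. Membrane-permeability controls used 20% plasma in both chambers or PBS in both chambers.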

[22] = target: hERG potassium channel (Homo sapiens, UniProt Q12809); test: hERG single cell patch clamp in HEK cells
Sequence of hERG potassium channel (Q12809 whole entry): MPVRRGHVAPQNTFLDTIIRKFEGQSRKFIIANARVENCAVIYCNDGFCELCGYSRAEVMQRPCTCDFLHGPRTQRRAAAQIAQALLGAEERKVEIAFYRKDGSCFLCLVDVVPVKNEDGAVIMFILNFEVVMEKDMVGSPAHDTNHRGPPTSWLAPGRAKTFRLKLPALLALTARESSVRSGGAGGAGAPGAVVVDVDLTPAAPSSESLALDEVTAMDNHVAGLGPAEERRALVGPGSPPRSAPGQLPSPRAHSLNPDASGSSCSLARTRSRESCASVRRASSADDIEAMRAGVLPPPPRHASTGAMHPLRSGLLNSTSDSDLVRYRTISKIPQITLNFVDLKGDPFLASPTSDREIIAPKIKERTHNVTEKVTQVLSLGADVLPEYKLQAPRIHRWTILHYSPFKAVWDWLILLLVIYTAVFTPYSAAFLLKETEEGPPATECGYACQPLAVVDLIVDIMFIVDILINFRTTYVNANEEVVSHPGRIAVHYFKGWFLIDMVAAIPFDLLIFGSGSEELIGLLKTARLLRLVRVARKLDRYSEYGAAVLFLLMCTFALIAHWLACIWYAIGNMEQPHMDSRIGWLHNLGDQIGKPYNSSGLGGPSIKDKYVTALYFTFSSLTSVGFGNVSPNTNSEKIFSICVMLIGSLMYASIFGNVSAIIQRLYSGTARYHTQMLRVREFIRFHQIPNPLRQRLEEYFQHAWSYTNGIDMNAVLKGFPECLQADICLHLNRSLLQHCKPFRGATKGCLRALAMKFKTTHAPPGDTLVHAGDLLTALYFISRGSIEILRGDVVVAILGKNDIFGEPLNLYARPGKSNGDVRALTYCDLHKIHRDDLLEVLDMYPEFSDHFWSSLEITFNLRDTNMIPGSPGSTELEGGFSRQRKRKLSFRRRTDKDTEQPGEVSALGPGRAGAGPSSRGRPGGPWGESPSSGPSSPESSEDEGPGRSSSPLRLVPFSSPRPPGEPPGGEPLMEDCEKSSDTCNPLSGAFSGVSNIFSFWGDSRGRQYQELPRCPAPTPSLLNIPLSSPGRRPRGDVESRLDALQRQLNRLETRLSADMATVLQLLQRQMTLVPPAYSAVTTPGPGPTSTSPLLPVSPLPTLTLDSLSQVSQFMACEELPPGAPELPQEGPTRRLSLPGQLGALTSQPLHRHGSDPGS

Sequence of 5-HT2B receptor (P30994 whole entry): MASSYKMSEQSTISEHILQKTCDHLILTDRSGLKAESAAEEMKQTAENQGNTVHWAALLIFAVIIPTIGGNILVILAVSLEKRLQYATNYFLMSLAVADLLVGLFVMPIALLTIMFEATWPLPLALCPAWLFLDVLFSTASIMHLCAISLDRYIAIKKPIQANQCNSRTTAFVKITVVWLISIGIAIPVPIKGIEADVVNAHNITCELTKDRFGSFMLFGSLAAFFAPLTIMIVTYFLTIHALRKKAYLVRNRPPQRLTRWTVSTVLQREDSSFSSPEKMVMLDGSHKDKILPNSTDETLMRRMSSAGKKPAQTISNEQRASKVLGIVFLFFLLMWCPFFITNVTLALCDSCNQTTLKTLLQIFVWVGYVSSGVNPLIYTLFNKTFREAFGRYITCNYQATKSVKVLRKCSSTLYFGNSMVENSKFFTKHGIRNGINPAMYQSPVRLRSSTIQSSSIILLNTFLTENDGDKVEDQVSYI
Sequence of H1 receptor (P35367 whole entry): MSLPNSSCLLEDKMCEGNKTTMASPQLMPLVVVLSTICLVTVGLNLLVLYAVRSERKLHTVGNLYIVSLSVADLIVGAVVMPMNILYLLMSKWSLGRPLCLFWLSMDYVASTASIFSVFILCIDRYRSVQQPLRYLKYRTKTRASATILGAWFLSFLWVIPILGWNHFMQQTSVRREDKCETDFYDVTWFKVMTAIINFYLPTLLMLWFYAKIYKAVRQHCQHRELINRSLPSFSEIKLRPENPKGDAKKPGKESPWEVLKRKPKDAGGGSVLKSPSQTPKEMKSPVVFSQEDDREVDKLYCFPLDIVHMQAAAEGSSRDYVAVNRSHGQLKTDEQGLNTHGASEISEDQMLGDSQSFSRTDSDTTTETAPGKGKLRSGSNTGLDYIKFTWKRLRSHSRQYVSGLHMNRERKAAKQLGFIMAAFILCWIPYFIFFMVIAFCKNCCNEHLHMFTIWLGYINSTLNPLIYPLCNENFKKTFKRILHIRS
Sequence of Adrenergic α1D (P25100 whole entry): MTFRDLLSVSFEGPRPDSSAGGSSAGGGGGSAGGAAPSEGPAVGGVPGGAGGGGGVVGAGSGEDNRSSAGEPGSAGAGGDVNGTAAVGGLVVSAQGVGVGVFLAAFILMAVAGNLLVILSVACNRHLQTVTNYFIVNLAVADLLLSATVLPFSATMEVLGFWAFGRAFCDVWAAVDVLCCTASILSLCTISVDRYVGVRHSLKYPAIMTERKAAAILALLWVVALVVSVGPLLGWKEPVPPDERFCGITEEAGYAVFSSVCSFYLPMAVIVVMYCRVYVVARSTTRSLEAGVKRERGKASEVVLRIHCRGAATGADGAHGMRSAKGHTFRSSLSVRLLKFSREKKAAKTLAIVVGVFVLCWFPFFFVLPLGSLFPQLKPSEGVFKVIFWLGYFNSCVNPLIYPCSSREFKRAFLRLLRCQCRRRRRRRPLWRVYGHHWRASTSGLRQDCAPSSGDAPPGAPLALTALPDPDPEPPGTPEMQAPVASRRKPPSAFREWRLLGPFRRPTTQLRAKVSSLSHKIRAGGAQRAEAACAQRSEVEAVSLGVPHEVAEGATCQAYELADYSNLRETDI
Sequence of CYP1A2 (P05177 whole entry): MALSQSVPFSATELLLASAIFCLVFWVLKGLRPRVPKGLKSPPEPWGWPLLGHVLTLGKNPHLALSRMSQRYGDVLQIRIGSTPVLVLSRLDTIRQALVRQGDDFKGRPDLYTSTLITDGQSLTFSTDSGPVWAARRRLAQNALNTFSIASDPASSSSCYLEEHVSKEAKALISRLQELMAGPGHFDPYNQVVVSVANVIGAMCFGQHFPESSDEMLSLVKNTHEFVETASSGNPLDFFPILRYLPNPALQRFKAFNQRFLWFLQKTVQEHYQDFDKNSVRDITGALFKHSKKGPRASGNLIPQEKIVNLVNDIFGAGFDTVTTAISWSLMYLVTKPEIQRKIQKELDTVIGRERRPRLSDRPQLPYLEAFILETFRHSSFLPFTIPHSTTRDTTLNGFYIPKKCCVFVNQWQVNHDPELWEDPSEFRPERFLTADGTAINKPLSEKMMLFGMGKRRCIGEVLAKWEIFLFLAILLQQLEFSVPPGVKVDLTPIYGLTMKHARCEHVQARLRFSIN
Sequence of CYP2C19 (P33261 whole entry): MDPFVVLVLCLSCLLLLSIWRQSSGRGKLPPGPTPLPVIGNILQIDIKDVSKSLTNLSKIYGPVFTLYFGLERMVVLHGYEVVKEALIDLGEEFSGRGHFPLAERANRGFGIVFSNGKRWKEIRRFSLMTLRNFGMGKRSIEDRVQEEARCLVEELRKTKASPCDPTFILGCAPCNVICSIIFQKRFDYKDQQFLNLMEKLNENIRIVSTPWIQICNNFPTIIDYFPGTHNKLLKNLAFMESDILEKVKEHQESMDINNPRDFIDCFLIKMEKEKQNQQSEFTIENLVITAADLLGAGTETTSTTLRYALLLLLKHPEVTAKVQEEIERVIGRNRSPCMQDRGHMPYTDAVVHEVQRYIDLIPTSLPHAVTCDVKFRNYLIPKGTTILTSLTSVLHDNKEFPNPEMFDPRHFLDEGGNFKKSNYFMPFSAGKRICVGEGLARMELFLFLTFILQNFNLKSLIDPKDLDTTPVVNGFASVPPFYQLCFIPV

## Cc1ccc2c(c1)c1c(n2CCc2ccccc2)CCN(C)C1 [AVN-101, 2,8-dimethyl-5-penethyl-2,3,4,5-tetra-hydro-1h-pyrido[[4,3-B]]indole hydrochloride]
[1]
  Ki: 1.2 to 2 nM
[2]
  Ki: 179 nM
[3]
  Ki: 30.2 nM
[4]
  affinity: very low affinity
[5]
  blockade of α methyl-serotonin-induced fundus contraction: effectively blocking
[5]; AVN-101 alone
  agonistic activity (fundus contraction): lacked intrinsic agonistic activity
[6]
  receptor activation: activated neither H1 nor H2 receptors
[6]; 10μM histamine, Ca2+ mobilization
  blockade of agonist-induced cell response: effectively blocked
[7]
  solubility: 194 mg/mL
[8]; 1μM
  k el: 0.335
[8]; 2μM, 30-min incubation
  original AVN-101 consumed: 57%
[8]; AVN-101 1 μM, 7.9 min
  Remaining quantity: 3.0%
[8]; AVN-101 1 μM, 30 min
  Remaining quantity: 2%
[8]; AVN-101 2 μM, 7.9 min
  Remaining quantity: 40.0%
[8]; AVN-101 2 μM, 30 min
  Remaining quantity: 43%
[8]; human, liver microsomes
  half-life at 1 µM: 2.07 min
  microsomal CLint at 1 µM: 335 µL/min/mg
[9]
  remaining at 0.5 h, 2 µM: 46%
[10]
  remaining at 0.5 h, 2 µM: 1%
[11]; 0.05 mg/kg
  Cmax: 1.9 ng/mL
  Tmax: 5 min
  half-life: 10.5 min
[11]; 0.05 mg/kg, AUC0 - >t, IP 0.05 mg/kg
  AUC: 0.487 ng·h/mL
[11]; 0.05 mg/kg, AUC0 - >∞, IP 0.05 mg/kg
  AUC: 0.498 ng·h/mL
[11]; 0.2 mg/kg
  Cmax: 5 ng/mL
  Tmax: 15 min
  half-life: 58 min
[11]; 0.2 mg/kg, AUC0 - >t, IP 0.2 mg/kg
  AUC: 5.65 ng·h/mL
[11]; 0.2 mg/kg, AUC0 - >∞, IP 0.2 mg/kg
  AUC: 6.08 ng·h/mL
[11]; 1 mg/kg
  Cmax: 23 ng/mL
  Tmax: 15 min
  half-life: 81 min
[11]; 1 mg/kg, AUC0 - >t, IP 1.0 mg/kg
  AUC: 25.9 ng·h/mL
[11]; 1 mg/kg, AUC0 - >∞, IP 1.0 mg/kg
  AUC: 32 ng·h/mL
[11]; 2 mg/kg
  half-life: 130 min
[11]; 5 mg/kg
  Cmax: 198 ng/mL
  Tmax: 5 min
  concentration at 5 min: ~650 nM
  half-life: 136 min
[11]; 5 mg/kg, AUC0 - >t, IP 5.0 mg/kg
  AUC: 184 ng·h/mL
[11]; 5 mg/kg, AUC0 - >∞, IP 5.0 mg/kg
  AUC: 274 ng·h/mL
[12]; AVN-101 5 mg/kg IP
  reversal of scopolamine-induced amnesia vs comparators: equal to or more effective than either memantine or tacrine
[12]; IP, scopolamine 0.3 mg/kg
  lowest dose with preventative effect on scopolamine-induced amnesic parameters: 0.02 mg/kg
[12]; scopolamine model
  anti-amnesic dose: 0.05 mg/kg
[13]; IP
  effect on MK-801-induced amnesia: dose-dependently prevented
[13]; MK-801 model
  anti-amnesic dose: 0.5 mg/kg
[14]
  effect on scopolamine-induced amnesia (time in platform quadrant): effectively reversed
[15]
  effect on deficit in novel object recognition: partially reverse
[16]
  effect on deficit in novel object recognition: partially reverse
[17]
  MTD at 5 days: 10 to 30 mg/kg
[18]; 30 mg/kg PO once daily for 5 days
  mortality: 12.5%
[18]; 60 mg/kg PO once daily for 5 days
  mortality: 50%
[18]; 60 mg/kg, starting from the 4th day
  body weight: statistically significant weight loss
[19]
  signs of toxicity: No signs of toxicity
[20]
  body weight, plasma biochemistry markers, macro- and microscopic observations: No changes
  kidney finding, one of 3 males: small infarctions in cortical substance of the kidneys
  ovary finding, one of 3 females: ovary hypo function
[21]
  concentration in brain-containing chamber vs plasma chamber: never exceeds that of the plasma chamber
[22]
  IC50: 580 nM
